For one assay, the system named is Human alphaherpesvirus 1. Briefly: Antiviral activity was measured by plaque assay against HSV-1 virus by ELISA method. Type of assay: functional, organism-based. The gist of the method: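 HSV-1 (KOS strain) ELISA in BSC-1 cells, 10 000 per well in MEM(E) + 10% calf serum, seeded overnight at 37 °C. Drug in quadruplicate wells plus virus at 100 pfu/well, 3 days at 37 °C. Read-out: HRP-conjugated rabbit anti-HSV-1 antibody with TMB substrate, stopped with H2SO4, absorbance at 450 and 570 nm. IC50 from linear regression of % inhibition against log concentration.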
A general note: An ELISA detects its analyte on a solid surface through an enzyme-linked reagent.

The test system of a further assay is KB. Briefly: Inhibition of KB cell growth was determined. Type of assay: functional, cell-based. As to conditions: Homo sapiens. The gist of the method: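 KB cells seeded at 3000–5000 per well, overnight at 37 °C. Compound added in quadruplicate at six to eight concentrations, 48 h at 37 °C in CO2 (two population doublings). Ethanol fixation, 0.1% crystal violet staining, acidified-ethanol elution, absorbance at 570 nm. IC50 by linear regression against log concentration.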

The test system of assay [1] is Human betaherpesvirus 5. As to the kind of experiment: Concentration required for 90% inhibition of HCMV replication was measured using a yield reduction assay. In kind it is functional. The gist of the method:
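HFF monolayers in 96-well dishes infected with HCMV (Towne) at moi 0.5 to 1 pfu per cell. Compound serially diluted 1:3, 100 to 0.14 μM, in duplicate. 7 days at 37 °C, then one freeze-thaw cycle. Progeny titred by 1:3 serial dilution onto fresh HFF monolayers with plaque counts. IC90 by regression of % inhibition against log concentration.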

In a further assay the test system is HFF. Briefly: Visual cytotoxicity was scored on HFF cells at time of HCMV plaque enumeration. Type of assay: functional, cell-based. As to conditions: Homo sapiens. The gist of the method:
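Stationary HFF cells from the HCMV plaque assay, not affected by virus, inspected microscopically for cytotoxicity when plaques were counted after 7 days at 37 °C with compound at four to eight concentrations.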

The subject of assay [2] is Human betaherpesvirus 5. Briefly: Concentration required for 50% inhibition of HCMV replication was measured using a Plaque reduction assay. In kind it is functional, organism-based. The gist of the method: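 HFF cells in 24-well dishes infected with about 100 pfu of HCMV (Towne) per cm² cell sheet. After adsorption, compound in growth medium added to duplicate wells at four to eight concentrations. Incubated 7 days at 37 °C, then crystal violet fixing/staining and microscopic plaque counts. IC50 by linear regression of % plaque reduction against log concentration.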
(In general: Plaque reduction counts the foci of infection that form in a cell layer.)

We go through 14 molecules from ChEMBL document CHEMBL1129961, “Design, synthesis, and antiviral evaluation of 2-chloro-5,6-dihalo-1-beta-D-ribofuranosylbenzimidazoles as potential agents for human cytomegalovirus infections” (J Med Chem, 1997).

As a reminder, the IC50 is the concentration that inhibits the measured activity by half. What is called IC90 is the concentration at which the effect reaches the 90% level.

For `OC[C@H]1OC(n2c(Cl)nc3cc(I)c(I)cc32)[C@H](O)[C@@H]1O` (some centres not stated), the IC50 amounted to 57 µM with Human alphaherpesvirus 1, 27 µM in the assay on KB, 13 µM in the assay with HFF and 2.5 µM in the assay on Human betaherpesvirus 5 [2]. The molecule also displayed an IC90 in the assay with Human betaherpesvirus 5 [1] of 2.2 µM.

Take `Cc1cc2nc(Cl)n(C3O[C@H](CO)[C@@H](O)[C@H]3O)c2cc1C` (some centres not stated): the half-inhibitory concentration (IC50) with Human alphaherpesvirus 1, in the assay on KB, with HFF and with Human betaherpesvirus 5 [2] was greater than 100 µM each time.

`O=C(O)P(=O)(O)O` [FOSCARNET] showed a 50% inhibitory concentration (IC50) with HFF greater than 100 µM.

Turning to `Clc1nc2cc(Br)c(Br)cc2[nH]1`, the IC50 in the assay with Human alphaherpesvirus 1 was determined as 65 µM; in the assay with KB, 35 µM; in the assay with HFF, 32 µM; in the assay on Human betaherpesvirus 5 [2] it was 8.5 µM.

`Clc1nc2cc(I)c(I)cc2[nH]1`: the IC50 with HFF came out at 32 µM; in the assay with Human betaherpesvirus 5 [2], 20 µM.

In the case of `O=[N+]([O-])c1cc2[nH]c(Cl)nc2cc1I`, the 50% inhibitory concentration (IC50) with Human alphaherpesvirus 1 worked out at 25 µM; in the assay on HFF, 10 µM; with Human betaherpesvirus 5 [2], 2.8 µM. The 90% effect level with Human betaherpesvirus 5 [1] (IC90) was put at 7 µM.

As to `Nc1nc2c(ncn2COC(CO)CO)c(=O)[nH]1` [GANCICLOVIR], the concentration for half-maximal inhibition (IC50) in the assay with KB and in the assay with HFF was greater than 100 µM throughout. The molecule further came in with an IC90 with Human betaherpesvirus 5 [1] of 1.6 µM.

Take `OC[C@H]1OC(n2c(Cl)nc3cc(F)c(F)cc32)[C@H](O)[C@@H]1O` (some centres not stated): the half-inhibitory concentration (IC50) in the assay with Human alphaherpesvirus 1, in the assay with KB, in the assay on HFF and in the assay on Human betaherpesvirus 5 [2] was greater than 100 µM throughout. Besides, in the assay with Human betaherpesvirus 5 [1], the IC90 worked out at 75 µM.

On to `Nc1cc2[nH]c(Cl)nc2cc1I`, for which the IC50 in the assay with Human alphaherpesvirus 1, in the assay on HFF and with Human betaherpesvirus 5 [2] was greater than 100 µM throughout.

For `OC[C@H]1OC(n2c(Cl)nc3ccccc32)[C@H](O)[C@@H]1O` (some centres not stated), the half-maximal inhibitory concentration (IC50) with KB, with HFF and in the assay on Human betaherpesvirus 5 [2] was greater than 100 µM in each case. This molecule also showed an IC90 in the assay on Human betaherpesvirus 5 [1] greater than 100 µM.

On to `Nc1cc2[nH]c(Cl)nc2cc1[N+](=O)[O-]`, for which the 50% inhibitory concentration (IC50) with Human alphaherpesvirus 1 is 90 µM; in the assay on HFF, greater than 100 µM; in the assay with Human betaherpesvirus 5 [2], greater than 100 µM.

Turning to `OC[C@H]1OC(n2c(Cl)nc3cc(Br)c(Br)cc32)[C@H](O)[C@@H]1O` (some centres not stated), the IC50 was greater than 100 µM in the assay with Human alphaherpesvirus 1, 88 µM with KB, 44 µM in the assay with HFF and 3.8 µM in the assay with Human betaherpesvirus 5 [2]. Further, the IC90 with Human betaherpesvirus 5 [1] stood at 1.3 µM.

In turn, `OC[C@H]1O[C@@H](n2c(Cl)nc3cc(Cl)c(Cl)cc32)[C@H](O)[C@@H]1O` showed an IC90 with Human betaherpesvirus 5 [1] of 1.4 µM.

Regarding `Fc1cc2nc(Cl)[nH]c2cc1F`, the IC50 with KB, with HFF and in the assay with Human betaherpesvirus 5 [2] was greater than 100 µM each time.
